According to ChEMBL document CHEMBL1156146 (Bioorg Med Chem Lett, 2009):
The source made the active and inactive calls. No cut-off for these calls is given here.

Experiments:
[1] = biological target: Prostaglandin G/H synthase 1 (Ovis aries) (UniProt P05979); test: Inhibition of ovine COX-1 by enzyme immuno assay
[2] = Selectivity index, ratio of IC50 for ovine COX-1 to IC50 for human recombinant COX-2
[3] = biological target: T1, Prostaglandin G/H synthase 2 (Homo sapiens, UniProt P35354); test: Inhibition of human recombinant COX-2 by enzyme immuno assay
T1 sequence (P35354 whole entry): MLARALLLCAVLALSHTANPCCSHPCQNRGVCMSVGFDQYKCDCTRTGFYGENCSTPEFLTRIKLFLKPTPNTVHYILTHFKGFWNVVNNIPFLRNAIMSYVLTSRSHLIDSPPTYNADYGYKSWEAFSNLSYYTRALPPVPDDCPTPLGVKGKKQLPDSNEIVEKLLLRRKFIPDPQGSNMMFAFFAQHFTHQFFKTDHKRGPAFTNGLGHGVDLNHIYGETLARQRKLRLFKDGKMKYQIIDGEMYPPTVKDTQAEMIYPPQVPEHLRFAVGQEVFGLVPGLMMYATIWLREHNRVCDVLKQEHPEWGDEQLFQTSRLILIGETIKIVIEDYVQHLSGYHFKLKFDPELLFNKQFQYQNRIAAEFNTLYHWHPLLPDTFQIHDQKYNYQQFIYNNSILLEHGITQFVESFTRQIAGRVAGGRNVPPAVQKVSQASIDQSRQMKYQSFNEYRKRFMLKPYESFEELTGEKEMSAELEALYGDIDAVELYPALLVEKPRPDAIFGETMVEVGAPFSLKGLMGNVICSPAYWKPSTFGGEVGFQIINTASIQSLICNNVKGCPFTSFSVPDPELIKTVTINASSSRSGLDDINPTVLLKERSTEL

[4] = biological target: T2, 5-lipoxygenase (Solanum tuberosum, UniProt O49150); test: Inhibition of potato 5-LOX after 5 mins by enzyme immuno assay
T2 sequence (O49150 whole entry): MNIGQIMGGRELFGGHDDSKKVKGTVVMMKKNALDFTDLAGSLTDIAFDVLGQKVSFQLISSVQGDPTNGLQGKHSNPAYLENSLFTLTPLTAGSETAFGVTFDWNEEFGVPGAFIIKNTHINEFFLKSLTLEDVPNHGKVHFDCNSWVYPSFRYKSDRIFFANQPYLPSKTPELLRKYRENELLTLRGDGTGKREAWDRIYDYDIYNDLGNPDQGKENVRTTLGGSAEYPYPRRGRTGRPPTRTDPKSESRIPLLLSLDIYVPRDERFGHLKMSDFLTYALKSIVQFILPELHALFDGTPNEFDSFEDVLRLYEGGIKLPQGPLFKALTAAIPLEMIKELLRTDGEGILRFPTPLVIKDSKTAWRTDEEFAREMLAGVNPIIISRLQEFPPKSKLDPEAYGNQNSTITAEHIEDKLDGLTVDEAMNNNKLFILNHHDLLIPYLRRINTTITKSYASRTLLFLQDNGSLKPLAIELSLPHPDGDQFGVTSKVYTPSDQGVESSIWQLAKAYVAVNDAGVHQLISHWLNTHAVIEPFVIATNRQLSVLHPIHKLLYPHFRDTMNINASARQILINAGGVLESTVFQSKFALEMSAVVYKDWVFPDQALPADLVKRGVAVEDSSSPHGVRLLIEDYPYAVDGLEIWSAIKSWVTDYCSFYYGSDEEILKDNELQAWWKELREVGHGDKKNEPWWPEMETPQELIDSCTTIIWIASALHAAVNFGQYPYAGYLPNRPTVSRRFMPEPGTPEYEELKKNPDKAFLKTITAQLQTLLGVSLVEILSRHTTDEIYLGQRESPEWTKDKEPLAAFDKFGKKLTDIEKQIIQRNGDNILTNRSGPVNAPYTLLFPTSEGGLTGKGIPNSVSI
Procedure, shortened: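 Potato 5-LOX inhibition measured with a LOX assay kit. IC50 is the mean of two determinations, deviation from the mean <10%.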

[5] = system: Rattus norvegicus; test: Antiinflammatory activity against assessed as inhibition of carrageenan-induced foot paw edema in po dosed rat after 3 hrs; type: functional
Procedure, shortened: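 Oral dosing; edema induced by carrageenan in rat paw and measured 3 h after administration. ED50 (µmol/kg) derived from the dose–response.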

[6] = system: Rattus norvegicus; test: Ratio of compound ED50 to aspirin ED50 for inhibition of carrageenan-induced foot paw edema in po dosed rat after 3 hrs; type: functional
[7] = system: Rattus norvegicus; test: Ratio of compound ED50 to ibuprofen ED50 for inhibition of carrageenan-induced foot paw edema in po dosed rat after 3 hrs; type: functional
Procedure, shortened: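 Carrageenan-induced paw edema in rats, test compound given orally. […] The ratio compares the compound ED50 with the ibuprofen ED50 from this model.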

[8] = system: Rattus norvegicus; test: Gastrointestinal toxicity in rat assessed ulcer index at 1.38 mmol/kg, po after 6 hrs relative to aspirin; type: organism-based; details: in vivo
Procedure, shortened: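 Rats fasted 24 h (water allowed) and dosed orally at 1.38 mmol/kg as a suspension in 1% methylcellulose. Killed 6 h later; stomachs opened along greater curvature, rinsed, and lesions measured by magnifier. Lesions up to 1 mm rated 1, 1–2 mm rated 2, >2 mm rated by length in mm. UI is summed lesion length per stomach averaged over n = 4; mean ± SEM.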

SMILES | IC50 [1] | Ratio IC50 [2] | IC50 [3] | IC50 [4] | ED50 [5] | Ratio ED50 [6] | Ratio ED50 [7] | UI [8]
CC(=O)NS(=O)(=O)c1ccc(-c2ccn(C(F)F)c(=O)c2)cc1C(=O)O | > 100 µM | > 5 | 17.6 µM | 0.32 µM | inactive | – | – | –
CC(=O)NS(=O)(=O)c1cc(-c2ccn(C(F)F)c(=O)c2)ccc1C(=O)O | > 100 µM | > 38 | 2.6 µM | 0.28 µM | 258 µmol/kg | 2.8 | 1.3 | –
O=C(O)c1cc(-c2ccn(C(F)F)c(=O)c2)ccc1O | 15.4 µM | > 15 | 0.98 µM | 0.37 µM | 434 µmol/kg | 1.6 | – | 0
CC(=O)Oc1ccccc1C(=O)O [ASPIRIN] | – | – | – | – | 716 µmol/kg | – | – | 57.4
O=C(O)c1ccc(-c2ccn(C(F)F)c(=O)c2)cc1O | > 100 µM | > 22 | 4.4 µM | 4.7 µM | 497 µmol/kg | 1.4 | – | 0
O=C(O)c1cc(-c2ccc(F)cc2F)ccc1O [DIFLUNISAL] | – | – | – | – | 68 µmol/kg | – | – | –
O=C(O)/C=C/c1ccc(O)c(O)c1 [CAFFEIC ACID] | – | – | – | 4 µM | – | – | – | –
